Assay results as given in article PMC8165011 (European journal of medicinal chemistry, 2021).
Converted amounts (≈) assume the structure as drawn. Where two headings read alike, the source gives them in different places.

Assays:
Format in all cases: cell-based
[1] = test system: S. aureus ATCC 25923 (Sa23), antibiotic susceptible; assay: MIC assay
[2] = test system: S. aureus BAA-2312 (Sa12), antibiotic-resistant; assay: MIC assay
[3] = test system: S. aureus ATCC 33591 (Sa91); assay: MIC assay
[4] = test system: S. aureus ATCC 700699 (Sa99); assay: MIC assay; conditions: for MIC Sa99: S. aureus ATCC 700699
[5] = test system: S. aureus ATCC 33592 (Sa92); assay: MIC assay
[6] = test system: S. epidermidis ATCC 700296 (Se); assay: MIC assay
[7] = test system: Bacillus subtilis ATCC 6623 (Bs); assay: MIC assay
[8] = test system: vancomycin-resistant E. faecium ATCC 700221 (Ef21); assay: MIC assay
[9] = test system: antibiotic susceptible E. faecalis ATCC 29212 (Ef12); assay: MIC assay; conditions: for MIC Efl2: E. faecalis ATCC 29212; for MIC: Enterococcus faecalis, ATCC29212, read-out: MIC Efl2
[10] = test system: tested Gram-positive strains; assay: MIC assay, summary over the tested Gram-positive strains; conditions: for antimicrobial activity (in words): tested Gram-positive strains
Procedure, shortened: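 CLSI standard broth microdilution. Test compound started at 50 µg/ml and serially diluted 2-fold. Run in triplicate.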

[11] = test system: S. aureus and E. faecalis biofilms; assay: Biofilm inhibition and destruction at 4x and 8xMIC; conditions: 4x and 8xMIC (data not shown)
[12] = test system: E. faecalis clinical isolates (VRE); assay: MIC against clinical isolates of E. faecalis; conditions: Enterococcus faecalis, VRE
[13] = test system: E. faecium clinical isolates (VRE); assay: MIC against clinical isolates of E. faecium; conditions: Enterococcus faecium, VRE
[14] = test system: S. aureus clinical isolates (MSSA, MRSA); assay: MIC against clinical isolates of S. aureus; conditions: Staphylococcus aureus, MRSA|MSSA
[15] = test system: S. aureus ATCC 25923 (MSSA); assay: Multistep
[16] = test system: S. aureus ATCC 700699 (MRSA); assay: Multistep; conditions: within two weeks of the start
[17] = test system: S. aureus ATCC 700699 (MRSA) stationary phase persister cells; assay: Persister cell killing assay; conditions: 64xMIC

4-[4-[(3-chloroanilino)methyl]-3-(p-tolyl)pyrazol-1-yl]benzoic acid [Compound 44]
MIC Sa23 [1]: 1.56 µg/mL
MIC Sal2 [2]: 1.56 µg/mL
MIC Sa91 [3]: 0.78 µg/mL
MIC Sa99 [4]: 0.78 µg/mL
MIC Sa92 [5]: 1.56 µg/mL
MIC Se [6]: 3.12 µg/mL
MIC Bs [7]: 0.78 µg/mL
MIC Ef21 [8]: 0.78 µg/mL
MIC Efl2 [9]: 12.5 µg/mL

4-[4-[(3-fluoroanilino)methyl]-3-(p-tolyl)pyrazol-1-yl]benzoic acid [Compound 42]
MIC Sa23 [1]: 3.12 µg/mL
MIC Sal2 [2]: 3.12 µg/mL
MIC Sa91 [3]: 3.12 µg/mL
MIC Sa99 [4]: 3.12 µg/mL
MIC Sa92 [5]: 3.12 µg/mL
MIC Se [6]: 6.25 µg/mL
MIC Bs [7]: 1.56 µg/mL
MIC Ef21 [8]: 6.25 µg/mL
MIC Efl2 [9]: 25 µg/mL

4-[4-[(4-chloroanilino)methyl]-3-(p-tolyl)pyrazol-1-yl]benzoic acid [Compound 45]
MIC Sa23 [1]: 1.56 µg/mL
MIC Sal2 [2]: 1.56 µg/mL
MIC Sa91 [3]: 1.56 µg/mL
MIC Sa99 [4]: 1.56 µg/mL
MIC Sa92 [5]: 1.56 µg/mL
MIC Se [6]: 3.12 µg/mL
MIC Bs [7]: 0.78 µg/mL
MIC Ef21 [8]: 1.56 µg/mL
MIC Efl2 [9]: 6.25 µg/mL

4-[4-[(4-fluoroanilino)methyl]-3-(p-tolyl)pyrazol-1-yl]benzoic acid [Compound 43]
MIC Sa23 [1]: 6.25 µg/mL
MIC Sal2 [2]: 3.12 µg/mL
MIC Sa91 [3]: 6.25 µg/mL
MIC Sa99 [4]: 6.25 µg/mL
MIC Sa92 [5]: 12.5 µg/mL
MIC Se [6]: 12.5 µg/mL
MIC Bs [7]: 1.56 µg/mL
MIC Ef21 [8]: 6.25 µg/mL
MIC Efl2 [9]: 25 µg/mL

O=C(O)c1ccc(-n2cc(CNc3ccccc3)c(-c3ccc(C(F)(F)F)cc3)n2)cc1 [Compound 41, 4-[4-(anilinomethyl)-3-[4-(trifluoromethyl)phenyl]pyrazol-1-yl]benzoic acid]
MIC ([10]; read-out: MIC value as low as): ≥ 3.12 µg/mL

O=C(O)c1ccc(-n2cc(CNc3cccc(Br)c3)c(-c3ccc(C(F)(F)F)cc3)n2)cc1 [Compound 46, 4-{4-[(3-bromoanilino)methyl]-3-[4-(trifluoromethyl)phenyl]-1H-pyrazol-1-yl}benzoic acid]
MIC ([10]; read-out: MIC value as low as): ≥ 0.78 µg/mL

O=C(O)c1ccc(-n2cc(CNc3ccc(Br)cc3)c(-c3ccc(C(F)(F)F)cc3)n2)cc1 [Compound 47, 4-[4-[(4-bromoanilino)methyl]-3-[4-(trifluoromethyl)phenyl]pyrazol-1-yl]benzoic acid]
MIC ([10]; read-out: MIC value as low as): ≥ 0.78 µg/mL

O=C(O)c1ccc(-n2cc(CNc3cccc(C(F)(F)F)c3)c(-c3ccc(C(F)(F)F)cc3)n2)cc1 [Compound 48, 4-[4-[[3-(trifluoromethyl)anilino]methyl]-3-[4-(trifluoromethyl)phenyl]pyrazol-1-yl]benzoic acid]
MIC ([4]; Staphylococcus aureus, ATCC700699, read-out: MIC Sa99): 0.39 µg/mL (≈ 0.772 µM)
antimicrobial activity (in words) [10]: potent activity

NS(=O)(=O)c1ccc(NCc2cn(-c3ccc(C(=O)O)cc3)nc2-c2ccc(C(F)(F)F)cc2)cc1 [Compound 49, 4-[4-[(4-sulfamoylanilino)methyl]-3-[4-(trifluoromethyl)phenyl]pyrazol-1-yl]benzoic acid]
antimicrobial activity (in words) [10]: almost eliminated the activity

O=C(O)c1ccc(-n2cc(CNc3cccc(OC(F)(F)F)c3)c(-c3ccc(C(F)(F)F)cc3)n2)cc1 [Compound 50, 4-[4-[[3-(trifluoromethoxy)anilino]methyl]-3-[4-(trifluoromethyl)phenyl]pyrazol-1-yl]benzoic acid]
MIC ([10]; read-out: MIC values): 0.78 to 3.12 µg/mL (≈ 1.5 to 5.99 µM)

Cc1ccc(NCc2cn(-c3ccc(C(=O)O)cc3)nc2-c2ccc(C(F)(F)F)cc2)cc1Cl [Compound 58, 4-[4-[(3-chloro-4-methyl-anilino)methyl]-3-[4-(trifluoromethyl)phenyl]pyrazol-1-yl]benzoic acid]
antimicrobial activity (in words) [10]: inhibited the growth of tested bacteria efficiently

O=C(O)c1ccc(-n2cc(CNc3ccc(Br)c(C(F)(F)F)c3)c(-c3ccc(C(F)(F)F)cc3)n2)cc1 [Compound 63, 4-[4-[[4-bromo-3-(trifluoromethyl)anilino]methyl]-3-[4-(trifluoromethyl)phenyl]pyrazol-1-yl]benzoic acid]
MIC [9]: 1.56 µg/mL (≈ 2.67 µM)

O=C(O)c1ccc(-n2cc(CNc3ccc(C(=O)O)c(C(F)(F)F)c3)c(-c3ccc(C(F)(F)F)cc3)n2)cc1 [Compound 67, 4-[[1-(4-carboxyphenyl)-3-[4-(trifluoromethyl)phenyl]pyrazol-4-yl]methylamino]-2-(trifluoromethyl)benzoic acid]
antimicrobial activity (in words) [10]: eliminated the activity

O=C(O)c1ccc(-n2cc(CNc3ccc(N4CCOCC4)c(C(F)(F)F)c3)c(-c3ccc(C(F)(F)F)cc3)n2)cc1 [Compound 68, 4-[4-[[4-morpholino-3-(trifluoromethyl)anilino]methyl]-3-[4-(trifluoromethyl)phenyl]pyrazol-1-yl]benzoic acid]
antimicrobial activity (in words) [10]: highly potent

O=C(O)c1ccc(-n2cc(CNc3ccc(Br)c(Cl)c3F)c(-c3ccc(C(F)(F)F)cc3)n2)cc1 [Compound 75, 4-[4-[(4-bromo-3-chloro-2-fluoro-anilino)methyl]-3-[4-(trifluoromethyl)phenyl]pyrazol-1-yl]benzoic acid]
MIC [9]: 1.56 µg/mL (≈ 2.74 µM)
biofilm inhibition and destruction [11]: > 95%

O=C(O)c1ccc(-n2cc(CNc3cc(F)c(C(F)(F)F)cc3F)c(-c3ccc(C(F)(F)F)cc3)n2)cc1 [Compound 76, 4-[4-[[2,5-difluoro-4-(trifluoromethyl)anilino]methyl]-3-[4-(trifluoromethyl)phenyl]pyrazol-1-yl]benzoic acid]
MIC [9]: 3.12 µg/mL (≈ 5.76 µM)

O=C(O)c1ccc(-n2cc(CNc3cc(Cl)c(O)c(Cl)c3)c(-c3ccc(C(F)(F)F)cc3)n2)cc1 [Compound 78, 4-[4-[(3,5-dichloro-4-hydroxy-anilino)methyl]-3-[4-(trifluoromethyl)phenyl]pyrazol-1-yl]benzoic acid]
antimicrobial activity (in words) [10]: inactivity

Cc1onc(-c2ccccc2)c1C(=O)N[C@@H]1C(=O)N2[C@@H]1SC(C)(C)[C@@H]2C(=O)O [Oxa, Oxacillin]
MIC ([12]; E. faecalis 1088051, VRE): 64 µg/mL (≈ 159 µM)
MIC ([12]; E. faecalis 1091563, VRE): 64 µg/mL (≈ 159 µM)
MIC ([12]; E. faecalis 1091720, VRE): 64 µg/mL (≈ 159 µM)
MIC ([12]; E. faecalis 1094112, VRE): > 64 µg/mL
MIC ([12]; E. faecalis 1100440, VRE): > 64 µg/mL
MIC ([13]; E. faecium 1088168, VRE): > 64 µg/mL
MIC ([13]; E. faecium 1088228, VRE): > 64 µg/mL
MIC ([13]; E. faecium 1088925, VRE): > 64 µg/mL
MIC ([13]; E. faecium 1089544, VRE): > 64 µg/mL
MIC ([13]; E. faecium 1091282, VRE): > 64 µg/mL
MIC ([14]; S. aureus 1088064, MRSA): 64 µg/mL (≈ 159 µM)
MIC ([14]; S. aureus 1088610, MRSA): 64 µg/mL (≈ 159 µM)
MIC ([14]; S. aureus 1088888, MRSA): > 64 µg/mL
MIC ([14]; S. aureus 1089106, MRSA): 64 µg/mL (≈ 159 µM)

O=C(O)c1cn(C2CC2)c2cc(N3CCNCC3)c(F)cc2c1=O [ciprofloxacin]
passage at which resistance started to develop [15]: 7 passage
fold more resistant ([15]; within two weeks of the start): 16 fold
fold more resistant [16]: 16 fold

CNC(C)C1CCC(N)C(OC2C(N)CC(N)C(OC3OCC(C)(O)C(NC)C3O)C2O)O1 (stereo not drawn) [gentamicin, reference compound]
effect on viability of MRSA persisters (in words) [17]: did not affect the viability
